According to ChEMBL document CHEMBL1138245, “Discovery of N1-(6-chloroimidazo[2,1-b][1,3]thiazole-5-sulfonyl)tryptamine as a potent, selective, and orally active 5-HT(6) receptor agonist” (J Med Chem, 2007):
Activity calls are given as the source filed them. The rule behind the calls is not given here.

Legend:
[1] = Drug level in Sprague-Dawley rat brain at 100 mg/kg, po after 4 hrs; format: ADME, organism-based; set-up: dose 100 mg/kg, route oral; settings: read-out: Drug uptake
Method in brief: (§1)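 Rats given a single 3 mg/kg ip or 100 mg/kg oral dose; plasma and brain concentrations measured over time to assess brain/plasma ratio.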

[2] = Drug level in Sprague-Dawley rat plasma at 3 mg/kg, ip after 0.25 hr; format: ADME, organism-based; set-up: dose 3 mg/kg, route intraperitoneal; method in brief: as §1
[3] = Ratio of drug level in brain to plasma in Sprague-Dawley rat at 100 mg/kg, po after 1 hr; format: ADME, organism-based; set-up: dose 100 mg/kg, route oral; settings: read-out: BPR
Method in brief: (§2)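 Rats given a single dose, 3 mg/kg ip or 100 mg/kg oral; drug concentrations measured in plasma and brain at timed points after dosing; brain/plasma concentration ratio calculated.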

[4] = Drug level in Sprague-Dawley rat brain at 3 mg/kg, ip after 0.5 hr; format: ADME, organism-based; set-up: dose 3 mg/kg, route intraperitoneal; settings: read-out: Drug uptake; method in brief: as §1
[5] = tested on: Rattus norvegicus; assay: Increase in GABA level in rat frontal cortex at 10 mg/kg, sc; format: functional, organism-based; set-up: dose 10 mg/kg
Method in brief: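 Frontal cortex extracellular GABA, glutamate and norepinephrine measured in rats after 10 mg/kg sc; in antagonist tests, 5-HT₆ antagonist 10 mg/kg sc given before agonist; comparison with vehicle, significance P < 0.05.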

[6] = species on record: Rattus norvegicus; assay: Effect on water intake in non-SIP rat model; format: functional, organism-based
[7] = Ratio of drug level in brain to plasma in Sprague-Dawley rat at 3 mg/kg, ip after 0.5 hr; format: ADME, organism-based; set-up: dose 3 mg/kg, route intraperitoneal; settings: read-out: BPR; method in brief: as §2
[8] = Tmax in rat at 10 mg/kg, po; format: ADME, organism-based; set-up: dose 10 mg/kg, route oral; settings: in vivo
[9] = molecular target: 5-hydroxytryptamine receptor 1D (Homo sapiens) (UniProt P28221); assay: Displacement of [3H]5HT from human 5HT1D receptor expressed in CHO cells at 1 uM; format: cell-based
[10] = Clearance in dog at 1 mg/kg, iv; format: ADME, organism-based, Canis lupus familiaris; set-up: dose 1 mg/kg, route intravenous; settings: in vivo
[11] = Ratio of drug level in brain to plasma in Sprague-Dawley rat at 100 mg/kg, po after 4 hrs; format: ADME, organism-based; set-up: dose 100 mg/kg, route oral; settings: read-out: BPR; method in brief: as §2
[12] = Tmax in dog at 5 mg/kg, po; format: ADME, organism-based, Canis lupus familiaris; set-up: dose 5 mg/kg, route oral; settings: in vivo
[13] = molecular target: T1, 5-hydroxytryptamine receptor 3A (Homo sapiens) (UniProt P46098); assay: Inhibition of human 5HT3 receptor expressed in CHO cells at 100 nM; format: cell-based
T1 sequence (whole entry): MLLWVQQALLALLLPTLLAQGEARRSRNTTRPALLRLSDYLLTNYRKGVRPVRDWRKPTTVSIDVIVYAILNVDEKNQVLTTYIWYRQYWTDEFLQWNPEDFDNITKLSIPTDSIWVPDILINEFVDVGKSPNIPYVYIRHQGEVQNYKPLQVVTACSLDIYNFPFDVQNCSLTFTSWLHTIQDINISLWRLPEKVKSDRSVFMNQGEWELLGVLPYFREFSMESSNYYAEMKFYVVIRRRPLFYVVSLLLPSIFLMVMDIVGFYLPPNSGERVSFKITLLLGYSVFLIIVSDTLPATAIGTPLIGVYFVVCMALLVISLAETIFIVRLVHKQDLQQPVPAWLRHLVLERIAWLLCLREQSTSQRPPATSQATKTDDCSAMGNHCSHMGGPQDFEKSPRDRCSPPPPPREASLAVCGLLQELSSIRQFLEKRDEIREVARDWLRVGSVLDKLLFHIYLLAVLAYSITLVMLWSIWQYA

[14] = Cmax in rat at 10 mg/kg, po; format: ADME, organism-based; set-up: dose 10 mg/kg, route oral; settings: in vivo
[15] = Drug level in Sprague-Dawley rat plasma at 100 mg/kg, po after 0.25 hr; format: ADME, organism-based; set-up: dose 100 mg/kg, route oral; method in brief: as §1
[16] = molecular target: 5-hydroxytryptamine receptor 2A (Homo sapiens) (UniProt P28223); assay: Displacement of [125I]DOI from human 5HT2A receptor expressed in CHO cells at 1 uM; format: cell-based
[17] = Ratio of drug level in brain to plasma in Sprague-Dawley rat at 3 mg/kg, ip after 2 hrs; format: ADME, organism-based; set-up: dose 3 mg/kg, route intraperitoneal; settings: read-out: BPR; method in brief: as §2
[18] = Clearance in rat at 1 mg/kg, iv; format: ADME, organism-based; set-up: dose 1 mg/kg, route intravenous; settings: in vivo
[19] = Cmax in dog at 5 mg/kg, po; format: ADME, organism-based, Canis lupus familiaris; set-up: dose 5 mg/kg, route oral; settings: in vivo
[20] = Volume of distribution in dog at 1 mg/kg, iv; format: ADME, organism-based, Canis lupus familiaris; set-up: dose 1 mg/kg, route intravenous; settings: in vivo, read-out: Vdss
[21] = Permeability in parallel artificial membrane; format: ADME; settings: PAMPA; read-out: permeability
Method in brief: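 Parallel artificial membrane permeability assay (PAMPA); permeability reported in cm/s; triplicate determinations, standard error <20%.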

[22] = Ratio of drug level in brain to plasma in rat at 3 mg/kg, ip or 100 mg/kg, po; format: ADME, organism-based; settings: read-out: BPR; method in brief: as §2
[23] = Ratio of drug level in brain to plasma in Sprague-Dawley rat at 3 mg/kg, ip after 4 hrs; format: ADME, organism-based; set-up: dose 3 mg/kg, route intraperitoneal; settings: read-out: BPR; method in brief: as §2
[24] = Ratio of drug level in brain to plasma in Sprague-Dawley rat at 3 mg/kg, ip after 1 hr; format: ADME, organism-based; set-up: dose 3 mg/kg, route intraperitoneal; settings: read-out: BPR; method in brief: as §2
[25] = Drug level in Sprague-Dawley rat plasma at 100 mg/kg, po after 4 hrs; format: ADME, organism-based; set-up: dose 100 mg/kg, route oral; method in brief: as §1
[26] = molecular target: T2, 5-hydroxytryptamine receptor 1F (Homo sapiens) (UniProt P30939); assay: Displacement of [3H]5-HT from human 5HT1F receptor expressed in CHO cells at 1 uM; format: cell-based
T2 sequence (whole entry): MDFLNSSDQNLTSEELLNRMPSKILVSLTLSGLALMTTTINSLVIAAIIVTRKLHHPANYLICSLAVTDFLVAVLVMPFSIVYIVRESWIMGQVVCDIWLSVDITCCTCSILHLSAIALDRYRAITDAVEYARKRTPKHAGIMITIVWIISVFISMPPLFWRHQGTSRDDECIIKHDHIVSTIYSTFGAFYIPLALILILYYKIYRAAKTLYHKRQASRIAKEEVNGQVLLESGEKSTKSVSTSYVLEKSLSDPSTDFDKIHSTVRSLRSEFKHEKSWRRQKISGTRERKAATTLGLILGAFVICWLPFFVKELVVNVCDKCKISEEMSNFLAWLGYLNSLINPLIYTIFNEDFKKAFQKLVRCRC

[27] = Ratio of drug level in brain to plasma in Sprague-Dawley rat at 3 mg/kg, ip after 0.25 hr; format: ADME, organism-based; set-up: dose 3 mg/kg, route intraperitoneal; settings: read-out: BPR; method in brief: as §2
[28] = Drug level in Sprague-Dawley rat plasma at 3 mg/kg, ip after 4 hrs; format: ADME, organism-based; set-up: dose 3 mg/kg, route intraperitoneal; method in brief: as §1
[29] = Metabolic stability in dog liver microsomes; format: ADME, Canis lupus familiaris, Microsome
[30] = molecular target: Beta-2 adrenergic receptor (Homo sapiens) (UniProt P07550); assay: Displacement of radio ligand from beta-2 adrenergic receptor at 100 nM
[31] = Metabolic stability in mouse liver microsomes; format: ADME, Microsome
[32] = Metabolic stability in human liver microsomes; format: ADME, Microsome
[33] = Drug level in Sprague-Dawley rat brain at 3 mg/kg, ip after 0.25 hr; format: ADME, organism-based; set-up: dose 3 mg/kg, route intraperitoneal; settings: read-out: Drug uptake; method in brief: as §1
[34] = AUC in rat at 1 mg/kg, iv; format: ADME, organism-based; set-up: dose 1 mg/kg, route intravenous; settings: plasma
[35] = Drug level in Sprague-Dawley rat plasma at 100 mg/kg, po after 2 hrs; format: ADME, organism-based; set-up: dose 100 mg/kg, route oral; method in brief: as §1

Chain of 5-hydroxytryptamine receptor 2A (Homo sapiens) (P28223 whole entry): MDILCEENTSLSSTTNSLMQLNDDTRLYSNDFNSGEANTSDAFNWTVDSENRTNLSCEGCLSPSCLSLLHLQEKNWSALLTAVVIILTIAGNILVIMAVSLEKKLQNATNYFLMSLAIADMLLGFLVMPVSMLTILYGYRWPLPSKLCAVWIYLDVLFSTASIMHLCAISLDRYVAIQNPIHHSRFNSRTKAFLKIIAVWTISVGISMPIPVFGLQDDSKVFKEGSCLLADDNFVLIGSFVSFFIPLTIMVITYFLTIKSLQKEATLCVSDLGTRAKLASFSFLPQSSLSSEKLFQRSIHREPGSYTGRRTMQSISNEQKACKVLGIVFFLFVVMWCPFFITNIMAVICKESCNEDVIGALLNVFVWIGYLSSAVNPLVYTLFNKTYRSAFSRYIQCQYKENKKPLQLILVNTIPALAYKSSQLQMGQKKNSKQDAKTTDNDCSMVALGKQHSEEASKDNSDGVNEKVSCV
Chain of Beta-2 adrenergic receptor (Homo sapiens) (P07550 whole entry, looked up): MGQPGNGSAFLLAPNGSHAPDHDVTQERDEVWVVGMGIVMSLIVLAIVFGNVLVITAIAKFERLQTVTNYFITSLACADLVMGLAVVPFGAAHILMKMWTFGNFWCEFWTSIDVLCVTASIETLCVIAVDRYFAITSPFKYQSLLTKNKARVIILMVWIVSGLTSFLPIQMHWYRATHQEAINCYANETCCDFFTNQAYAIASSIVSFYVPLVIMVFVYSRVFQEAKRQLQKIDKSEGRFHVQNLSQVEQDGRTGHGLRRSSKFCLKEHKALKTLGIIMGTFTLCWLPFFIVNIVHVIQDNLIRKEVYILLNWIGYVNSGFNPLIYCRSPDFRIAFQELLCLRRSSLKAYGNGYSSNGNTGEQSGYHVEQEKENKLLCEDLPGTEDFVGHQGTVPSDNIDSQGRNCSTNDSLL
Chain of 5-hydroxytryptamine receptor 1D (Homo sapiens) (P28221 whole entry): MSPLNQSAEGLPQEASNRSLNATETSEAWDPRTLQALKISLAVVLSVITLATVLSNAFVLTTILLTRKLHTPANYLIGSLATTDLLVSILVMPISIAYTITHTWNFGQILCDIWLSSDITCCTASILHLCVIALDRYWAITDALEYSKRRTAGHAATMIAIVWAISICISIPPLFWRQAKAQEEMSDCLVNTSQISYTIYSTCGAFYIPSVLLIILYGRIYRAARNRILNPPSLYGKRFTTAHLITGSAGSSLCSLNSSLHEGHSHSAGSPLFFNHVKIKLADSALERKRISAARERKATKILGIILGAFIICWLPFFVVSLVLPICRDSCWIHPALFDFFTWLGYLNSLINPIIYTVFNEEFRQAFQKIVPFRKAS

NCCc1cn(S(=O)(=O)c2c(Cl)nc3sccn23)c2ccccc12 showed a concentration at 4 h [1] of 98 ng/mL, a concentration at 0.25 h [2] of 91.3 ng/mL and a Kp at 1 h [3] of 0.14. The concentration at 0.5 h [4] was 11.5 ng/mL, the Activity [5] was “Active” and the Activity [6] was “inactive”. For the same molecule, the Kp at 0.5 h [7] was 0.17, the Tmax [8] was 1.7 h and the Activity [9] was 21%. It also gave a clearance [10] of 30 mL/min/kg, a Kp at 4 h [11] of 0.26 and a Tmax [12] of 2.3 h. It also gave an inhibition [13] of less than 50%, a Cmax [14] of 49 ng/mL and a concentration at 0.25 h [15] of 120 ng/mL. The Activity [16] was 25%, the Kp at 2 h [17] was 0.33 and the clearance [18] was 123 mL/min/kg. For the same molecule, the Cmax [19] was 130 ng/mL, the Vd [20] was 7.9 L/kg and the Papp [21] was 13.6 ×10⁻⁶ cm/s. The Kp [22] was 0.1, the Kp at 4 h [23] was 1.39 and the Kp at 1 h [24] was 0.68. The concentration at 4 h [25] was 372 ng/mL, the Activity [26] was 40% and the Kp at 0.25 h [27] was 0.09. It also gave a concentration at 4 h [28] of 4.3 ng/mL, a half-life [29] of 0.433 h and an Activity [30] of less than 50%. The half-life [31] was greater than 1 h, the half-life [32] was greater than 1 h and the concentration at 0.25 h [33] was 8.4 ng/mL. For the same molecule, the AUC [34] was 140 ng·h/mL and the concentration at 2 h [35] was 239 ng/mL.
